# Key:
# K562 = test: Antiproliferative activity against human K562 cells assessed as inhibition of cell proliferation after 48 hrs by MTT assay; format: functional, cell-based; conditions: K562, 48 h
# Procedure, shortened: (§1)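 Cells grown at 37 °C in humidified 5% CO2. K562, C26 and HCT lines in RPMI-1640; other lines in DMEM; both media with 10% FBS, penicillin and streptomycin. 1000 cells/well seeded, incubated overnight, then compound at various doses for 48 h. MTT added for 4 h, formazan dissolved in DMSO, absorbance read at 590 nm. IC50 from dose–response curves, mean ± SEM of at least three independent experiments.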
# HepG2 = test: Antiproliferative activity against human HepG2 cells assessed as inhibition of cell proliferation after 48 hrs by MTT assay; format: functional, cell-based; procedure, shortened: as §1
# A-375 = test: Antiproliferative activity against human A375 cells assessed as inhibition of cell proliferation after 48 hrs by MTT assay; format: functional, cell-based; conditions: A-375, 48 h; procedure, shortened: as §1
# [1] = Toxicity in iv dosed BALB/c mouse; format: organism-based; conditions: in vivo
# Procedure, shortened: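 Maximum tolerated dose in BALB/c mice (SPF, 18−22 g, 6−8 weeks, half female and half male). Graded doses given intravenously, n = 4 per dose. Survival and adverse effects recorded every other day after dosing. MTD defined as the largest dose given before one death occurs.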
# [2] = Solubility in PBS solution by nephelometry; format: physicochemical
# Procedure, shortened: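 Maximum soluble concentration in PBS, determined by nephelometry.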
Compound,IC50 (K562),"IC50 (HepG2; Homo sapiens, HepG2, 48 h)",IC50 (A-375),MTD [1],solubility kinetic [2],IC50 (HepG2; hepg2)
COc1ccc(/C=C/C(=O)c2ccc(OC)c3c2OC(C)(C)C=C3)cc1N.O=S(=O)(O)O,,,,200 mg/kg,58 µg/mL,
COc1ccc(/C=C/C(=O)c2ccc(OC)c3c2OC(C)(C)C=C3)cc1N.O=C(O)/C=C\C(=O)O,,,,,47 µg/mL,12 nM
COc1ccc(/C=C/C(=O)c2ccc(OC)c3c2OC(C)(C)C=C3)cc1NC(=O)Cc1cccc(C(F)(F)F)c1,> 2000 nM,> 2000 nM,> 2000 nM,,,
COc1ccc(/C=C/C(=O)c2ccc(OC)c3c2OC(C)(C)C=C3)cc1NS(=O)(=O)Cc1ccccc1,> 2000 nM,> 2000 nM,2000 nM,,,
COc1ccc(/C=C/C(=O)c2ccc(OC)c3c2OC(C)(C)C=C3)cc1NC(N)=O,1540 nM,1640 nM,1990 nM,,,
COc1ccc(/C=C/C(=O)c2ccc(OC)c3c2OC(C)(C)C=C3)cc1N.O=C(O)C(O)C(O)C(=O)O,,11 nM,,,52 µg/mL,
CCCCC(=O)Nc1cc(/C=C/C(=O)c2ccc(OC)c3c2OC(C)(C)C=C3)ccc1OC,1160 nM,1300 nM,1590 nM,,,

# Second part, led by results:
IC50 (K562),"IC50 (HepG2; Homo sapiens, HepG2, 48 h)",IC50 (A-375),Compound,MTD [1],solubility kinetic [2],IC50 (HepG2; hepg2)
> 2000 nM,> 2000 nM,> 2000 nM,CCN(CC)c1cc(/C=C/C(=O)c2ccc(OC)c3c2OC(C)(C)C=C3)ccc1OC,,,
1860 nM,970 nM,790 nM,COc1ccc(/C=C/C(=O)c2ccc(OC)c3c2OC(C)(C)C=C3)cc1NCc1ccccc1,,,
1500 nM,> 2000 nM,> 2000 nM,COc1ccc(/C=C/C(=O)c2ccc(OC)c3c2OC(C)(C)C=C3)cc1N(CC=C(C)C)CC=C(C)C,,,
570 nM,830 nM,530 nM,COc1ccc(/C=C/C(=O)c2ccc(OC)c3c2OC(C)(C)C=C3)cc1NC(=O)C(C)C,,,
700 nM,570 nM,430 nM,COc1ccc(/C=C/C(=O)c2ccc(OC)c3c2OC(C)(C)C=C3)cc1NC(C)=O,,,
1580 nM,1960 nM,1870 nM,COc1ccc(/C=C/C(=O)c2ccc(OC)c3c2OC(C)(C)C=C3)cc1NS(=O)(=O)C1CC1,,,

# Reference: ChEMBL document CHEMBL3351994, “Synthesis and biological evaluation of novel millepachine derivatives as a new class of tubulin polymerization inhibitors” (J Med Chem, 2014)
